The subject of assay [1] is HepG2. Description: Induction of apoptosis in human HepG2 cells assessed as late apoptotic cells at 5 uM after 48 hrs by annexin V-FITC/propidium iodide staining based assay (reference value: 1.8 %). The format is functional.
Assay [2] has as its system HepG2. Description: Induction of apoptosis in human HepG2 cells assessed as early apoptotic cells at 2.5 uM after 48 hrs by annexin V-FITC/propidium iodide staining based assay (reference value: 3.2 %). The class given is functional.
Assay [3] has as its system HepG2. Description: Induction of apoptosis in human HepG2 cells assessed as late apoptotic cells at 2.5 uM after 48 hrs by annexin V-FITC/propidium iodide staining based assay (reference value: 1.8 %). The format is functional.
The subject of assay [4] is HepG2. Description: Induction of apoptosis in human HepG2 cells assessed as early apoptotic cells at 1.25 uM after 48 hrs by annexin V-FITC/propidium iodide staining based assay (reference value: 3.2 %). The format is functional.
In assay [5] the test system is HepG2. Description: Induction of apoptosis in human HepG2 cells assessed as late apoptotic cells at 1.25 uM after 48 hrs by annexin V-FITC/propidium iodide staining based assay (reference value: 1.8 %). The class given is functional.
Assay [6] concerns HepG2. Description: Induction of apoptosis in human HepG2 cells assessed as early apoptotic cells at 5 uM after 48 hrs by annexin V-FITC/propidium iodide staining based assay (reference value: 3.2 %). The format is functional.
For assay [7], the system named is HepG2. Description: Potency index, ratio of SAHA IC50 to test compound IC50 for antiproliferative activity against human HepG2 cells. The format is functional.
For the next assay, the system named is HCCLM3. Briefly: Antiproliferative activity against human HCCLM3 cells after 48 hrs by MTT assay. The format is functional, cell-based. The following applies: HCCLM3, 48 h.
The target in assay [8] is T1, Histone deacetylase 1 (Homo sapiens, UniProt Q13547). Description: Inhibition of HDAC1 (unknown origin) using Boc-Lys (Ac)-AMC as substrate measured after 60 mins by […].
T1 sequence (Q13547 whole entry): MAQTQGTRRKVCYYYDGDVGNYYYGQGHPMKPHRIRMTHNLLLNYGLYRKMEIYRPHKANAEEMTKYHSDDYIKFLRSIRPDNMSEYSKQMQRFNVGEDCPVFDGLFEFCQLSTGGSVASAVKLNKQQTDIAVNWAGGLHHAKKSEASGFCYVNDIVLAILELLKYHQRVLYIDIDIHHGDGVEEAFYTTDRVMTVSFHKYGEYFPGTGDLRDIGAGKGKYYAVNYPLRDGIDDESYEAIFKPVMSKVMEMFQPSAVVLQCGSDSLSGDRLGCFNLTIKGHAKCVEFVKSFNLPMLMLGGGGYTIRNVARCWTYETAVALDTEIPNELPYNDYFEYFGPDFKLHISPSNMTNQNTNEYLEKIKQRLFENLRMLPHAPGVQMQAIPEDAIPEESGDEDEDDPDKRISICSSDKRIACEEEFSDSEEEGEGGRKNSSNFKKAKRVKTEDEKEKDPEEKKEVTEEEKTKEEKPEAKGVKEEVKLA
Assay [9] relates to HepG2. Briefly: Antiproliferative activity against human HepG2 cells after 48 hrs by MTT assay. The class given is functional, cell-based. Particulars: HepG2, 48 h. In general terms: Formazan colour is commonly taken as a measure of viable cells.
Assay [10] deals with T1, Histone deacetylase 1. Briefly: Inhibition of HDAC1 in human HepG2 cells assessed as increase in acetylated histone H3 levels by Western blot analysis. The class given is cell-based. Put shortly: (§1)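 HepG2 cells were treated at three concentrations (1.25, 2.5 and 5.0), with SAHA as the reference. Acetylated histone H3 and H4 were detected by immunoblotting. Ac-H3 and Ac-H4 band intensities were quantified by densitometric scanning and normalised to β-actin, n = 3.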

For assay [11], the target named is T1, Histone deacetylase 1. Briefly: Inhibition of HDAC1 in human HepG2 cells assessed as increase in acetylated histone H4 levels by Western blot analysis. The class given is cell-based. Put shortly: as §1
In general terms: A western blot detects proteins with antibodies after separation by electrophoresis.

For assay [12], the system named is HepG2. Description: Induction of apoptosis in human HepG2 cells after 48 hrs by annexin V-FITC/propidium iodide staining based assay. The format is functional, cell-based.
The target in assay [13] is T1, Histone deacetylase 1. Briefly: Potency index, ratio of SAHA IC50 to test compound IC50 for HDAC1 (unknown origin).

The IC50 is the concentration that gives 50% inhibition. Lower therefore signals greater potency.

Consider `O=C(CCCCCCC(=O)Nc1ccccc1)NO` [VORINOSTAT], for which the Activity with HepG2 [1] is recorded as 10.7%; in the assay on HepG2 [2], 33.5%; in the assay on HepG2 [3] it was 10.7%; in the assay with HepG2 [4], 29.7%; in the assay with HepG2 [5], 9.3%; with HepG2 [6], 40.4%.

In the case of `COc1ccc(N(Cc2noc(-c3cccc(C)c3)n2)C(=O)CCCCCC(=O)NO)cc1`, the “Ratio IC50” value with HepG2 [7] is reported as 2 - 4. Also, the values for the IC50 with HCCLM3, on Histone deacetylase 1 [8] and in the assay on HepG2 [9] were 6830 nM, 12.1 nM and 1680 nM, respectively.

On to `COc1ccc(N(Cc2noc(-c3cccc(F)c3)n2)C(=O)CCCCCC(=O)NO)cc1`, for which the “Ratio IC50” value in the assay with HepG2 [7] is recorded as 2 - 4. Moreover, the inhibition result on Histone deacetylase 1 [10] and at Histone deacetylase 1 [11] was “Dose-dependent effect” throughout. Besides, the IC50 with HCCLM3 is 6560 nM; at Histone deacetylase 1 [8], 10.5 nM; with HepG2 [9], 1030 nM. Moreover, the Activity was 10% in the assay with HepG2 [1]; 44% with HepG2 [2]; 14% with HepG2 [3]; 44.6% in the assay with HepG2 [4]; 11.1% in the assay with HepG2 [5]; “Dose-dependent effect” with HepG2 [12]. Also, the Activity with HepG2 [6] is reported as 50.8%.

Turning to `COc1ccc(N(Cc2noc(-c3ccccc3)n2)C(=O)CCCCCC(=O)NO)cc1`, the results for the “Ratio IC50” value with HepG2 [7] and on Histone deacetylase 1 [13] were 2 - 4 and 2, respectively. In addition, the inhibition result at Histone deacetylase 1 [10] and on Histone deacetylase 1 [11] was “Dose-dependent effect” throughout. The figures for the 50% inhibitory concentration (IC50) in the assay with HCCLM3, against Histone deacetylase 1 [8] and in the assay on HepG2 [9] were 5190 nM, 8.2 nM and 1070 nM, respectively. The Activity with HepG2 [1] was 11.5%; in the assay on HepG2 [2] it was 42.7%; with HepG2 [3] it was 11.3%; in the assay on HepG2 [4], 40.7%; with HepG2 [5], 10.1%; with HepG2 [12], “Dose-dependent effect”. Further, the Activity in the assay on HepG2 [6] was determined as 50.2%.

The values above are taken from ChEMBL document CHEMBL4308883, “Development of hydroxamate-based histone deacetylase inhibitors containing 1,2,4-oxadiazole moiety core with antitumor activities” (Bioorg Med Chem Lett, 2019).
